Calls of active or inactive are those of the source. The rule behind the calls is not given here.
What was measured:
[1] = Cytotoxicity against human HuH7 cells infected with Hepatitis C virus subtype 2a; format: cell-based, Huh-7
Hepatitis C virus [2] = assay: Antiviral activity against Hepatitis C virus subtype 2a infected in human HuH7 cells; format: functional, organism-based, Hepacivirus hominis; conditions: genotype 2a, Huh-7
[3] = Cytotoxicity against human HuH7 cells infected with Hepatitis C virus subtype 1b; format: cell-based, Huh-7
Hepatitis C virus [4] = assay: Antiviral activity against Hepatitis C virus subtype 1b infected in human HuH7 cells; format: functional, organism-based, Hepacivirus hominis; conditions: genotype 1b, Huh-7
Candida tropicalis = assay: Antifungal activity against Candida tropicalis after 48 hrs; format: functional, organism-based
Pichia kudriavzevii = assay: Antifungal activity against Candida crusei after 48 hrs; format: functional, organism-based
Candida parapsilosis = assay: Antifungal activity against Candida parapsilosis after 48 hrs; format: functional, organism-based
Candida albicans = assay: Antifungal activity against Candida albicans after 48 hrs; format: functional, organism-based
Pseudomonas aeruginosa [5] = assay: Antibacterial activity against multi-resistant Pseudomonas aeruginosa A/16575 after 24 hrs; format: functional, organism-based
Escherichia coli [6] = assay: Antibacterial activity against multi-resistant Escherichia coli C/16702 after 24 hrs; format: functional, organism-based
[7] = system: Staphylococcus haemolyticus; assay: Antibacterial activity against methicillin-resistant Staphylococcus haemolyticus A/16568 after 24 hrs; format: functional, organism-based
Staphylococcus aureus [8] = assay: Antibacterial activity against methicillin-resistant Staphylococcus aureus MRSA 4591 after 24 hrs; format: functional, organism-based
Pseudomonas aeruginosa [9] = assay: Antibacterial activity against Pseudomonas aeruginosa CCM 3955 after 24 hrs; format: functional, organism-based
Escherichia coli [10] = assay: Antibacterial activity against Escherichia coli CCM 3954 after 24 hrs; format: functional, organism-based
Staphylococcus aureus [11] = assay: Antibacterial activity against Staphylococcus aureus CCM 3953 after 24 hrs; format: functional, organism-based
Enterococcus faecalis = assay: Antibacterial activity against Enterococcus faecalis CCM 4224 after 24 hrs; format: functional, organism-based
[12] = Antiproliferative activity against human HeLaS3 cells after 72 hrs by XTT assay; format: functional, cell-based; conditions: HeLa S3, 72 h
Procedure, shortened: (§1)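 Antiproliferative test on HL-60 promyelocytic leukemia and HeLa S3 cervical carcinoma cells growing in liquid suspension.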

HL-60 = assay: Antiproliferative activity against human HL60 cells after 72 hrs by XTT assay; format: functional, cell-based; conditions: HL-60, 72 h; procedure, shortened: as §1
HepG2 = assay: Antiproliferative activity against human HepG2 cells after 72 hrs by XTT assay; format: functional, cell-based; conditions: HepG2, 72 h
MRC5 = assay: Cytostatic activity against human MRC5 cells after 72 hrs by MTT assay; format: ADME, cell-based; conditions: MRC5, 72 h
Procedure, shortened: (§2)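 IC50 is the concentration that cuts cell growth by 50%, read by quantitative metabolic MTT staining after a 3-day treatment. The resistant sublines were made by raising the concentration of the cytotoxic drug step by step. CEM-DNR-bulk (daunorubicin-selected) stably overexpresses mrp-1. K562-TAX (paclitaxel-selected) expresses only mdr-1. HCT116p53−/− carries null p53 alleles. BJ and MRC-5 are nonmalignant fibroblasts.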

BJ = assay: Cytostatic activity against human BJ cells after 72 hrs by MTT assay; format: ADME, cell-based; procedure, shortened: as §2
HCT-116 [13] = assay: Cytostatic activity against p53-deficient human HCT116 cells after 72 hrs by MTT assay; format: functional, cell-based; conditions: HCT-116, 72 h; procedure, shortened: as §2
HCT-116 [14] = assay: Cytostatic activity against human HCT116 cells after 72 hrs by MTT assay; format: functional, cell-based; conditions: HCT-116, 72 h; procedure, shortened: as §2
A549 = assay: Cytostatic activity against human A549 cells after 72 hrs by MTT assay; format: functional, cell-based; conditions: A549, 72 h; procedure, shortened: as §2
K562 [15] = assay: Cytostatic activity against paclitaxel-resistant human K562 cells after 72 hrs by MTT assay; format: functional, cell-based; conditions: K562, 72 h; procedure, shortened: as §2
K562 [16] = assay: Cytostatic activity against human K562 cells after 72 hrs by MTT assay; format: functional, cell-based; conditions: K562, 72 h; procedure, shortened: as §2
[17] = Cytostatic activity against human CEM-DNR-bulk cells after 72 hrs by MTT assay; format: functional, cell-based; procedure, shortened: as §2
CCRF-CEM = assay: Cytostatic activity against human CCRF-CEM cells after 72 hrs by MTT assay; format: functional, cell-based; procedure, shortened: as §2

Nc1nc2c(c(-c3ccsc3)cn2[C@@H]2O[C@H](CO)[C@@H](O)[C@H]2O)c(=O)[nH]1
CC50 [1]: > 44 µM
EC50 (Hepatitis C virus [2]): > 44 µM
CC50 [3]: > 44 µM
EC50 (Hepatitis C virus [4]): > 44 µM
Activity (Candida tropicalis): inactive
Activity (Pichia kudriavzevii): inactive
Activity (Candida parapsilosis): inactive
Activity (Candida albicans): inactive
Activity (Pseudomonas aeruginosa [5]): inactive
Activity (Escherichia coli [6]): inactive
Activity [7]: inactive
Activity (Staphylococcus aureus [8]): inactive
Activity (Pseudomonas aeruginosa [9]): inactive
Activity (Escherichia coli [10]): inactive
Activity (Staphylococcus aureus [11]): inactive
Activity (Enterococcus faecalis): inactive
IC50 [12]: > 20 µM
IC50 (HL-60): > 20 µM
IC50 (HepG2): > 20 µM
IC50 (MRC5): > 100 µM
IC50 (BJ): > 100 µM
IC50 (HCT-116 [13]): > 20 µM
IC50 (HCT-116 [14]): > 20 µM
IC50 (A549): > 20 µM
IC50 (K562 [15]): 18.3 µM
IC50 (K562 [16]): > 20 µM
IC50 [17]: > 20 µM
IC50 (CCRF-CEM): > 20 µM

CN(C)c1ncnc2c1c(-c1cccs1)cn2[C@@H]1O[C@H](CO)[C@@H](O)[C@H]1O
CC50 [1]: > 44 µM
EC50 (Hepatitis C virus [2]): > 44 µM
CC50 [3]: > 44 µM
EC50 (Hepatitis C virus [4]): 16.8 µM
Activity (Candida tropicalis): inactive
Activity (Pichia kudriavzevii): inactive
Activity (Candida parapsilosis): inactive
Activity (Candida albicans): inactive
Activity (Pseudomonas aeruginosa [5]): inactive
Activity (Escherichia coli [6]): inactive
Activity [7]: inactive
Activity (Staphylococcus aureus [8]): inactive
Activity (Pseudomonas aeruginosa [9]): inactive
Activity (Escherichia coli [10]): inactive
Activity (Staphylococcus aureus [11]): inactive
Activity (Enterococcus faecalis): inactive
IC50 [12]: > 20 µM
IC50 (HL-60): 11.8 µM
IC50 (HepG2): > 20 µM
IC50 (MRC5): > 100 µM
IC50 (BJ): > 100 µM
IC50 (HCT-116 [13]): > 20 µM
IC50 (HCT-116 [14]): > 20 µM
IC50 (A549): > 20 µM
IC50 (K562 [15]): > 20 µM
IC50 (K562 [16]): > 20 µM
IC50 [17]: > 20 µM
IC50 (CCRF-CEM): > 20 µM

CN(C)c1ncnc2c1ccn2[C@@H]1O[C@H](CO)[C@@H](O)[C@H]1O
CC50 [1]: > 44 µM
EC50 (Hepatitis C virus [2]): 0.97 µM
CC50 [3]: > 44 µM
EC50 (Hepatitis C virus [4]): 0.27 µM
Activity (Candida tropicalis): inactive
Activity (Pichia kudriavzevii): inactive
Activity (Candida parapsilosis): inactive
Activity (Candida albicans): inactive
Activity (Pseudomonas aeruginosa [5]): inactive
Activity (Escherichia coli [6]): inactive
Activity [7]: inactive
Activity (Staphylococcus aureus [8]): inactive
Activity (Pseudomonas aeruginosa [9]): inactive
Activity (Escherichia coli [10]): inactive
Activity (Staphylococcus aureus [11]): inactive
Activity (Enterococcus faecalis): inactive
IC50 [12]: 10.6 µM
IC50 (HL-60): 0.87 µM
IC50 (HepG2): 1.81 µM
IC50 (MRC5): 58.2 µM
IC50 (BJ): 5.3 µM
IC50 (HCT-116 [13]): 5.09 µM
IC50 (HCT-116 [14]): 18.4 µM
IC50 (A549): > 20 µM
IC50 (K562 [15]): 0.89 µM
IC50 (K562 [16]): 5.28 µM
IC50 [17]: 2.6 µM
IC50 (CCRF-CEM): 0.63 µM

From ChEMBL document CHEMBL3124843, “Synthesis, cytostatic, antimicrobial, and anti-HCV activity of 6-substituted 7-(het)aryl-7-deazapurine ribonucleosides” (J Med Chem, 2014)
